Experiments:
Type in all cases: functional
Pseudomonas aeruginosa = test: Antibacterial activity against Pseudomonas aeruginosa PAO1
How it was run: (§1)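 Compounds serially diluted twofold in DMSO to give 10 concentrations starting at 64 μg/mL; bacterial and fungal strains exposed by previously described methods. MIC taken as lowest concentration inhibiting ≥95% of growth after overnight incubation. Data processed to give MIC; assay robustness RZ′ factor 0.89–0.97 across experiments.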

Acinetobacter baumannii = test: Antibacterial activity against Acinetobacter baumannii CL 5973; how it was run: as §1
Escherichia coli = test: Antibacterial activity against Escherichia coli MB2884; how it was run: as §1
Staphylococcus aureus [1] = test: Antibacterial activity against methicillin-sensitive Staphylococcus aureus EPI167
How it was run: (§2)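 Compounds twofold serially diluted in DMSO, 10 concentrations starting at 64 μg/mL. Growth inhibition read after overnight incubation. MIC taken as the lowest concentration inhibiting ≥95% of growth. Assay robustness RZ′ factor 0.89–0.97.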

Staphylococcus aureus [2] = test: Antibacterial activity against methicillin-resistant Staphylococcus aureus MB5393; how it was run: as §2
Candida albicans [3] = test: Antifungal activity against Candida albicans MY1055; how it was run: as §1
Candida albicans [4] = test: Antifungal activity against Candida albicans ATCC64124; how it was run: as §1
Aspergillus fumigatus = test: Antifungal activity against Aspergillus fumigatus ATCC46645; how it was run: as §1

Measured: MIC95

COC(=O)c1c(Oc2cc(C)cc(O)c2C(=O)OCC(C)C(=O)OC)c(OC)cc(O)c1[N+](=O)[O-] (configuration not stated)
> 64 µg/mL: all assays above

COC(=O)c1c(Oc2cc(C)cc(O)c2C(=O)OCC(C)C(=O)O)c(OC)cc(O)c1[N+](=O)[O-] (configuration not stated)
> 64 µg/mL: all assays above

COC(=O)c1c(Oc2cc(C)cc(O)c2C(=O)OC(C)C(=O)O)c(OC)cc(O)c1[N+](=O)[O-] (configuration not stated)
> 64 µg/mL: all assays above

COC(=O)c1c(Oc2cc(C)cc(O)c2C(=O)O)c(OC)cc(O)c1[N+](=O)[O-]
> 64 µg/mL: all assays above

Source: ChEMBL document CHEMBL3576776, “3-Nitroasterric Acid Derivatives from an Antarctic Sponge-Derived Pseudogymnoascus sp. Fungus” (2015)
